Measurements reported in ChEMBL document CHEMBL4138271, “Crystal Structures and Human Leukemia Cell Apoptosis Inducible Activities of Parthenolide Analogues Isolated from Piptocoma rufescens” (J Nat Prod, 2018).
The source made the active and inactive calls. No cut-off for these calls is given here.

Key:
[1] = tested on: EOL1; test: Induction of apoptosis in human EOL-1 cells assessed as live cells at 0.81 uM after 24 hrs by Annexin-V FITC/7-AAD staining based flow cytometric method (reference value: 97.5%); format: functional
[2] = tested on: EOL1; test: Induction of apoptosis in human EOL-1 cells assessed as early apoptotic cells at 0.81 uM after 24 hrs by Annexin-V FITC/7-AAD staining based flow cytometric method (reference value: 1.94%); format: functional
[3] = tested on: MOLM-13; test: Synergistic antileukemic activity against human MOLM13 cells assessed as concentration required for <= 75% cell survival after 72 hrs in presence of midostaurin by CellTiter 96 AQueous One solution cell proliferation assay; format: functional
[4] = tested on: MOLM-13; test: Induction of apoptosis in human MOLM13 cells assessed as late apoptotic cells at 1.6 uM after 24 hrs by Annexin-V FITC/7-AAD staining based flow cytometric method (reference value: 1.43%); format: functional
[5] = tested on: EOL1; test: Induction of apoptosis in human EOL-1 cells assessed as late apoptotic cells at 1.6 uM after 24 hrs by Annexin-V FITC/7-AAD staining based flow cytometric method (reference value: 0.535%); format: functional
[6] = tested on: EOL1; test: Synergistic antileukemic activity against human EOL-1 cells assessed as concentration required for <= 75% cell survival after 72 hrs in presence of midostaurin by CellTiter 96 AQueous One solution cell proliferation assay; format: functional
[7] = tested on: MOLM-13; test: Induction of apoptosis in human MOLM13 cells assessed as early apoptotic cells at 1.6 uM after 24 hrs by Annexin-V FITC/7-AAD staining based flow cytometric method (reference value: 11.8%); format: functional
[8] = tested on: MOLM-13; test: Induction of apoptosis in human MOLM13 cells assessed as necrotic cells at 1.6 uM after 24 hrs by Annexin-V FITC/7-AAD staining based flow cytometric method (reference value: 0%); format: functional
[9] = tested on: EOL1; test: Induction of apoptosis in human EOL-1 cells assessed as necrotic cells at 1.6 uM after 24 hrs by Annexin-V FITC/7-AAD staining based flow cytometric method (reference value: 0.032%); format: functional
[10] = tested on: EOL1; test: Induction of apoptosis in human EOL-1 cells assessed as caspase-3 activation at 10 uM after 72 hrs by immunoblotting analysis; format: functional, cell-based
Method in brief: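 EOL-1 cells (RPMI 1640, 10% FBS, 37 °C, 5% CO2) exposed 72 h; compounds at 10 μM, PKC412 at 10 nM. Harvested, PBS-washed, lysed in hypertonic NP-40 buffer with protease/phosphatase inhibitors; SDS-PAGE, PVDF transfer, rabbit monoclonal cleaved caspase-3 (Asp175) antibody 12 h, secondary 1 h, chemiluminescent detection; β-actin loading control. Representative blots of three independent experiments.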

[11] = tested on: MOLM-13; test: Induction of apoptosis in human MOLM13 cells assessed as necrotic cells at 4 uM after 24 hrs by Annexin-V FITC/7-AAD staining based flow cytometric method (reference value: 0%); format: functional
[12] = tested on: MOLM-13; test: Induction of apoptosis in human MOLM13 cells assessed as necrotic cells at 0.81 uM after 24 hrs by Annexin-V FITC/7-AAD staining based flow cytometric method (reference value: 0%); format: functional
[13] = tested on: MOLM-13; test: Cytotoxicity against human MOLM13 cells after 72 hrs by MTS assay; format: functional, cell-based; settings: MOLM-13, 72 h
[14] = tested on: MOLM-13; test: Induction of apoptosis in human MOLM13 cells assessed as late apoptotic cells at 4 uM after 24 hrs by Annexin-V FITC/7-AAD staining based flow cytometric method (reference value: 1.43%); format: functional
[15] = tested on: MOLM-13; test: Induction of apoptosis in human MOLM13 cells assessed as early apoptotic cells at 0.81 uM after 24 hrs by Annexin-V FITC/7-AAD staining based flow cytometric method (reference value: 11.8%); format: functional
[16] = tested on: MOLM-13; test: Induction of apoptosis in human MOLM13 cells assessed as live cells at 0.81 uM after 24 hrs by Annexin-V FITC/7-AAD staining based flow cytometric method (reference value: 86.8%); format: functional
[17] = tested on: MOLM-13; test: Induction of apoptosis in human MOLM13 cells assessed as live cells at 1.6 uM after 24 hrs by Annexin-V FITC/7-AAD staining based flow cytometric method (reference value: 86.8%); format: functional
[18] = tested on: EOL1; test: Induction of apoptosis in human EOL-1 cells assessed as necrotic cells at 4 uM after 24 hrs by Annexin-V FITC/7-AAD staining based flow cytometric method (reference value: 0.032%); format: functional
[19] = tested on: MOLM-13; test: Induction of apoptosis in human MOLM13 cells assessed as live cells at 4 uM after 24 hrs by Annexin-V FITC/7-AAD staining based flow cytometric method (reference value: 86.8%); format: functional
[20] = tested on: EOL1; test: Induction of apoptosis in human EOL-1 cells assessed as early apoptotic cells at 4 uM after 24 hrs by Annexin-V FITC/7-AAD staining based flow cytometric method (reference value: 1.94%); format: functional
[21] = tested on: EOL1; test: Induction of apoptosis in human EOL-1 cells assessed as late apoptotic cells at 0.81 uM after 24 hrs by Annexin-V FITC/7-AAD staining based flow cytometric method (reference value: 0.535%); format: functional
[22] = tested on: EOL1; test: Induction of apoptosis in human EOL-1 cells assessed as live cells at 4 uM after 24 hrs by Annexin-V FITC/7-AAD staining based flow cytometric method (reference value: 97.5%); format: functional
[23] = tested on: EOL1; test: Induction of apoptosis in human EOL-1 cells assessed as necrotic cells at 0.81 uM after 24 hrs by Annexin-V FITC/7-AAD staining based flow cytometric method (reference value: 0.032%); format: functional
[24] = tested on: EOL1; test: Cytotoxicity against human EOL-1 cells after 72 hrs by MTS assay; format: functional, cell-based; settings: EOL1, 72 h
[25] = tested on: MOLM-13; test: Induction of apoptosis in human MOLM13 cells assessed as late apoptotic cells at 0.81 uM after 24 hrs by Annexin-V FITC/7-AAD staining based flow cytometric method (reference value: 1.43%); format: functional
[26] = tested on: MOLM-13; test: Induction of apoptosis in human MOLM13 cells assessed as caspase-3 activation at 10 uM after 72 hrs by immunoblotting analysis; format: functional, cell-based
Method in brief: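 MOLM-13 cells treated 72 h with test compounds at 10 μM or PKC412 at 10 nM. Cells washed in ice-cold PBS, lysed at 10^8 cells/mL in NP-40 hypertonic buffer (pH 7.5) with protease/phosphatase inhibitors, then run on SDS-PAGE and PVDF. Blots probed 12 h with rabbit monoclonal cleaved caspase-3 (Asp175), β-actin as loading control. Representative of three independent experiments.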

[27] = tested on: EOL1; test: Induction of apoptosis in human EOL-1 cells assessed as early apoptotic cells at 1.6 uM after 24 hrs by Annexin-V FITC/7-AAD staining based flow cytometric method (reference value: 1.94%); format: functional
[28] = tested on: EOL1; test: Induction of apoptosis in human EOL-1 cells assessed as late apoptotic cells at 4 uM after 24 hrs by Annexin-V FITC/7-AAD staining based flow cytometric method (reference value: 0.535%); format: functional
[29] = tested on: MOLM-13; test: Induction of apoptosis in human MOLM13 cells assessed as early apoptotic cells at 4 uM after 24 hrs by Annexin-V FITC/7-AAD staining based flow cytometric method (reference value: 11.8%); format: functional
[30] = tested on: EOL1; test: Induction of apoptosis in human EOL-1 cells assessed as live cells at 1.6 uM after 24 hrs by Annexin-V FITC/7-AAD staining based flow cytometric method (reference value: 97.5%); format: functional

`C=C1C(=O)O[C@@H]2C3O[C@]3(C)CC/C=C(\C)CC[C@@H]12` (stereo not given in full) showed an Activity [1] of 98.1%, an Activity [2] of 1.56% and an Activity [3] of 3.2 µM. For the same compound, the Activity [4] was 1.23%, the Activity [5] was 0.361% and the Activity [6] was 3.2 µM. It also gave an Activity [7] of 4.46%, an Activity [8] of 0.044% and an Activity [9] of 0.043%. For the same compound, the Activity [10] was “Active”, the Activity [11] was 0.181% and the Activity [12] was 0.033%. It also gave an IC50 [13] of 10 µM, an Activity [14] of 1.02% and an Activity [15] of 8.23%. For the same compound, the Activity [16] was 90.6%, the Activity [17] was 94.3% and the Activity [18] was 0.118%. For the same compound, the Activity [19] was 92.4%, the Activity [20] was 2.13% and the Activity [21] was 0.329%. For the same compound, the Activity [22] was 97%, the Activity [23] was 0.011% and the IC50 [24] was 7.5 µM. For the same compound, the Activity [25] was 1.14%, the Activity [26] was “Active” and the Activity [27] was 2.43%. It also gave an Activity [28] of 0.697%, an Activity [29] of 6.43% and an Activity [30] of 97.2%.
